Measured values of several laboratories.
Protocols differ between the studies behind these lines.
Target: Cyclin-dependent kinase-like 2 (CDKL2, Homo sapiens, UniProt Q92772)
Residues used in one study (Q92772 1-493): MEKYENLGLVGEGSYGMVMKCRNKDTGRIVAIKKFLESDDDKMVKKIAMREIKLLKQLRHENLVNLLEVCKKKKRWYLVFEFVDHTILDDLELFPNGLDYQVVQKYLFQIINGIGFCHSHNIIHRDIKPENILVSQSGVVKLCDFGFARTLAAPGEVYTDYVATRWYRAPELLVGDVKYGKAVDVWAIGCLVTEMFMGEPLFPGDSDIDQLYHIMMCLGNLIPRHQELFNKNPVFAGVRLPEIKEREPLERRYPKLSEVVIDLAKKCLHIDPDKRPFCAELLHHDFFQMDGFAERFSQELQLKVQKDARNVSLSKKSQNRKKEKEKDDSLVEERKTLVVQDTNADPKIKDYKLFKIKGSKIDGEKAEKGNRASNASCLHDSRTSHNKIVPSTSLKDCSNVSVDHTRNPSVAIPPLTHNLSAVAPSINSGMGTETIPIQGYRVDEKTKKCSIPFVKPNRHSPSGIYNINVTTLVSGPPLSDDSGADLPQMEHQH

SMILES | read-out | method | concentration | remaining binding [%]
Nc1ncc2c(n1)-c1c([nH]c3ccc(C#CC4CC4)cc13)CCCC2 | binding | competition with immobilised ligand | 1 µM | 96
N[C@@H]1CCN(c2nccc(-c3cnn4ncccc34)n2)C1 | binding | – | 1 µM | 100
Cc1nc(C2CCN(C(=O)c3ccc(OC(F)(F)F)cc3N)CC2)c2ncc(N3CCN(C)CC3)cc2n1 | cell-free assay | competition with immobilised ligand | 1 µM | 100
F[C@@H]1CCN(c2nccc(-c3cnn4ncccc34)n2)C1 | binding | – | 1 µM | 100
CO[C@@H](C)c1c(Nc2ccc([C@@H](N(C)C(=O)C3CCS(=O)(=O)CC3)C(F)(F)F)cc2)cnc2cc(Cl)nn12 | cell-free assay | competition with immobilised ligand | 1 µM | 88
C[C@@H](c1ccc(-n2cnc3c(N)ncnc32)cc1)N1CCc2nn(C)c(Cc3ccccc3)c2C1=O | binding | competition with immobilised ligand | 0.1 µM | 67
CC(=O)N1CCC(c2ccc(C(=O)NC3=NCCN3)cc2C(F)(F)F)CC1 | cell-free assay | competition with immobilised ligand | 1 µM | 100
O=C(NCCCN1CCOCC1)c1ccc(Nc2ncc(Cl)c(-c3ccc(Cl)s3)n2)cc1 | binding | competition with immobilised ligand | 1 µM | 19
c1cnn2ncc(-c3ccnc(N4CCC45COC5)n3)c2c1 | binding | – | 1 µM | 91
C=CC(=O)N1CCC(C(=O)NCC(=O)N2CCN(c3nc(-c4cnc(N)nc4C(F)F)nc(N4CCOCC4)n3)CC2)CC1 | binding | competition with immobilised ligand | 1 µM | 100
CNC(=O)[C@@H]1CC[C@@H](n2c(-c3ccc4cnccc4c3)nc3ccc(C(=O)NCc4cccc(C(N)=O)c4)cc32)C1 | binding | competition with immobilised ligand | 1 µM | 100
Cc1cnn2ncc(-c3ccnc(N(C)C)n3)c2c1 | binding | – | 1 µM | 100
Cc1cnc(Nc2ccc(C(=O)N3CCC(N4CCCC4)CC3)cc2)nc1-c1cc2ccccc2s1 | binding | competition with immobilised ligand | 1 µM | 12
C[C@@H]1CCN(c2nccc(-c3cnn4ncccc34)n2)C1 | binding | – | 1 µM | 99
COc1cnc(Nc2cccc(S(N)(=O)=O)c2)nc1N1CCN(c2ccccc2)C(=O)C1 | binding | competition with immobilised ligand | 1 µM | 98
CN(C)c1ncc(F)c(-c2cnn3ncccc23)n1 | binding | – | 1 µM | 89
C[C@H](c1ccnc(Nc2nc3ccc(-c4cc(N(C)C)ncn4)cc3[nH]2)c1)N1CCN(C(=O)CC(F)(F)F)CC1 | binding | competition with immobilised ligand | 0.1 µM | 100
O=C(NCC1CCOCC1)c1n[nH]cc1NC(=O)c1c(F)cccc1F | binding | competition with immobilised ligand | 1 µM | 93
Cc1nc(Cc2cccc(C(F)(F)F)c2)sc1-c1ccc(C(N)=O)nc1 | binding | competition with immobilised ligand | 1 µM | 92
O=C(c1ccc(Nc2ncc(Cl)c(-c3ccc(Cl)s3)n2)cc1)N1CCC(N2CCCC2)CC1 | binding | competition with immobilised ligand | 1 µM | 2.3
CN(c1ccnc(CNc2nc(Nc3ccc4c(c3)CC(=O)N4)ncc2C(F)(F)F)n1)S(C)(=O)=O | cell-free assay | competition with immobilised ligand | 1 µM | 84
CN(CCCC(F)(F)F)c1nccc(-c2cnn3ncccc23)n1 | binding | – | 1 µM | 100
